How the values were obtained:
[1] = system: Influenza A virus; assay: Antiviral activity against Influenza A virus (A/Puerto Rico/8/1934(H1N1)) infected in MDCK cells assessed as inhibition of virus-induced cytopathic effect after 48 hrs by CellTitre-Glo assay; assay type: functional, organism-based
Method in brief: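 MDCK cells infected with PR8 H1N1. IC50 is the compound concentration at which half of the infected cells survive. Only compounds with CC50 above 50 μM in MDCK cells were tested.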

[2] = system: MDCK; assay: Cytotoxicity against MDCK cells after 48 hrs by methylene blue dye-based spectroscopy relative to control; assay type: cell-based, Canis lupus familiaris; conditions: dog
Method in brief: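 MDCK cells. CC50 is the compound concentration that kills half of the cell population.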

[3] = Inhibition of influenza A virus H1N1 endonuclease N-terminal domain of PA-subunit expressed in Escherichia coli BL21(DE3) using FAM-AAT CGC AGG CAG CAC TC-TAM as substrate by FRET assay
Method in brief: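 Recombinant PA_N construct from pH1N1 2009 influenza in a FRET read-out of endonuclease cleavage. Compounds were first screened at 200 μM, then run in dose-response to derive IC50.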

[4] = Influenza A virus, A/Puerto Rico/8/1934(H1N1), MDCK, 48 h, read-out: IC50

With `O=C(/C=C(O)/C(O)=C/C(=O)c1ccc(Cl)cc1)c1ccc(Cl)cc1` the IC50 [1, 4] was over 50 µM, the CC50 ([2]; read-out: CC50) was over 100 µM and the IC50 [3] was 11.7 µM.

In the case of `O=C(Cc1ccccc1Cl)c1ccc(O)c(O)c1O`, the IC50 [1, 4] is reported as over 50 µM, the CC50 ([2]; read-out: CC50) is reported as over 50 µM and the IC50 [3] is reported as 5 µM.

`O=C1CC2(CCCCC2)Oc2c1ccc(O)c2O` showed an IC50 [1, 4] of over 100 µM, a CC50 ([2]; read-out: CC50) of over 100 µM and an IC50 [3] of 8 µM.

In the case of `O=C(Cc1ccccc1)c1ccc(O)c(O)c1O`, the CC50 ([2]; read-out: CC50) is reported as 18.1 µM and the IC50 [3] is reported as 1.5 µM.

In the case of `CC(=O)N1CCC2(CC1)CC(=O)c1ccc(O)c(O)c1O2`, the IC50 [1, 4] is reported as over 100 µM, the CC50 ([2]; read-out: CC50) is reported as over 100 µM and the IC50 [3] is reported as 46 µM.

Work on `O=C(N/N=C\c1cccc(Cl)c1Cl)c1ccc(O)c(O)c1` yielded a CC50 ([2]; read-out: CC50) of 6.8 µM and an IC50 [3] of 0.7 µM.

In the case of `O=C(/N=C1/C(=O)Nc2ccc(Br)cc21)/C(O)=C/C(=O)c1ccc(Cl)cc1`, the CC50 ([2]; read-out: CC50) is reported as over 50 µM and the IC50 [3] is reported as 23 µM.

In the case of `COc1ccc(NC(=O)/C(O)=C/C(=O)c2ccc(Cl)cc2)cc1`, the IC50 [1, 4] is reported as over 50 µM, the CC50 ([2]; read-out: CC50) is reported as over 100 µM and the IC50 [3] is reported as 0.74 µM.

For `C/C(=N/NC(=O)c1ccc(O)c(O)c1)c1ccc(C)cc1`, the IC50 [1, 4] was over 50 µM, the CC50 ([2]; read-out: CC50) was over 50 µM and the IC50 [3] was 2.1 µM.

In the case of `Cc1ccccc1/C=N\NC(=O)c1ccc(O)c(O)c1`, the IC50 [1, 4] is reported as over 50 µM, the CC50 ([2]; read-out: CC50) is reported as over 50 µM and the IC50 [3] is reported as 1.9 µM.

`Cc1ccccc1CC(=O)c1ccc(O)c(O)c1O` gave a CC50 ([2]; read-out: CC50) of 21 µM and an IC50 [3] of 11 µM.

`COc1ccccc1N1CCN(/N=C/c2ccc(O)c(O)c2)CC1` gave a CC50 ([2]; read-out: CC50) of 13 µM and an IC50 [3] of 2 µM.

Work on `Cc1ccc(C(=O)/C=C(O)/C(O)=C/C(=O)c2ccc(C)cc2)cc1` yielded an IC50 [1, 4] of 23 µM, a CC50 ([2]; read-out: CC50) of over 50 µM and an IC50 [3] of 6 µM.

Compound `COc1ccc(NC(=O)/C(O)=C/C(=O)c2ccc(C)cc2)cc1` has an IC50 [1, 4] of over 50 µM, a CC50 ([2]; read-out: CC50) of over 50 µM and an IC50 [3] of 0.6 µM.

In the case of `O=C(N/N=C\c1ccc(/C=N/NC(=O)c2ccc(O)c(O)c2)cc1)c1ccc(O)c(O)c1`, the IC50 ([1]; mdck) is reported as “ND(Insoluble)”, the CC50 [2] is reported as “ND(Insoluble)” and the IC50 [3] is reported as 23 µM.

`O=C(N/N=C\c1ccccc1Cl)c1cc(O)c(O)c(O)c1` showed an IC50 [1, 4] of 18 µM, a CC50 ([2]; read-out: CC50) of over 100 µM and an IC50 [3] of 14 µM.

Source: ChEMBL document CHEMBL3108673, “Computation-guided discovery of influenza endonuclease inhibitors” (ACS Med Chem Lett, 2014)
